# From PubChem
# ADAM10 inh = ADAM10 inhibition, QFRET primary screen. inhibition, % at 7 µM. recombinant ADAM10, EDANS/DABCYL FRET peptide cleavage, 3 h. O14672. actives 0.62% (n = 370,000);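 active = inhibition above a per-campaign cutoff equal to the mean of compounds falling between control-based bounds plus 3 SD, cut at about 20% in these data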
# PLCb3 inh = inhibitors of human phospholipase C beta3 | AID 720704 | inhibition, % at 12.2 µM | Purified PLC-beta3, fluorogenic substrate, fluorescence | actives 0.18% (n = 370,000); in the data active = inhibition above about 11%
# Target sequence (Q01970 whole entry, looked up): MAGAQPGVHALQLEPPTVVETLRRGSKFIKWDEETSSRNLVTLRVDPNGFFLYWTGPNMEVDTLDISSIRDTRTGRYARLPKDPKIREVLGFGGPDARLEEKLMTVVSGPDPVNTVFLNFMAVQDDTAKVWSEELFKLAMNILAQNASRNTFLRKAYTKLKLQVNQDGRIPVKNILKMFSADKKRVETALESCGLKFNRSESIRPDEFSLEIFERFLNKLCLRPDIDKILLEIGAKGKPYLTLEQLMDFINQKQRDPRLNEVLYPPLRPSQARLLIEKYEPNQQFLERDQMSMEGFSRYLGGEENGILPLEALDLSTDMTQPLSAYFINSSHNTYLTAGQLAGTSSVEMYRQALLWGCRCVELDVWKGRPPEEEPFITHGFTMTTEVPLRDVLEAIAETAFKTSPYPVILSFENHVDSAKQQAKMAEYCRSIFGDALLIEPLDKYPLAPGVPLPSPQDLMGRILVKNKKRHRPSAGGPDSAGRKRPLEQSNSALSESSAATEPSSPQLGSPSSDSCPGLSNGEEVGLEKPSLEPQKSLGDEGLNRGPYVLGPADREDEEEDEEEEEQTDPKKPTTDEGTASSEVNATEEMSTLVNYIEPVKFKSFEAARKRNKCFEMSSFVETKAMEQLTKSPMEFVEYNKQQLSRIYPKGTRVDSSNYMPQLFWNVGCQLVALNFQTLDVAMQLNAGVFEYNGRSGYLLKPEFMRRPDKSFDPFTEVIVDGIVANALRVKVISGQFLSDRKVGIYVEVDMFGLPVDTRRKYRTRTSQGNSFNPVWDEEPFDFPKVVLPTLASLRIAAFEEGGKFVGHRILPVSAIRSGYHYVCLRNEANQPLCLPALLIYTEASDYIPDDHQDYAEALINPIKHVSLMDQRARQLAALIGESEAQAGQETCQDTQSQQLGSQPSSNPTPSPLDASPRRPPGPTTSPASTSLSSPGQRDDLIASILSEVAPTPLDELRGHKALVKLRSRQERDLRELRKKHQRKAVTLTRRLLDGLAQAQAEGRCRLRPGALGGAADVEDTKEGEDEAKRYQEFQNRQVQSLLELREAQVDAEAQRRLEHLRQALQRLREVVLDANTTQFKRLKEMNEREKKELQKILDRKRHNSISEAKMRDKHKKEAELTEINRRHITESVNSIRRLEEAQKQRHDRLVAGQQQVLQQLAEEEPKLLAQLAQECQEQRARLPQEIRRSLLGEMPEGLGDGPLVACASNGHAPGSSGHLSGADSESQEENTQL
# Tb MetRS inh = Trypanosoma brucei MetRS inhibition; inhibition, % at 11.9 µM; purified T. brucei MetRS, ATP depletion, Kinase-Glo luminescence; actives 0.4% (n = 360,000); AID 624268;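 active = inhibition above a per-plate cutoff of the control wells' mean inhibition plus 3 SD, cut at about 5.5% in these data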
#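 Dosing: 11.9 µM single point; system: parasite MetRS enzyme; technique: luminescence of leftover ATP; times: 15 min enzyme-compound preincubation, 2 h reaction, 10 min detection, 25 °C; replicates: each compound tested once; read-out basis: percent inhibition relative to median high and low control wells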
# ADAM17 inh = inhibits human ADAM17. P78536. recombinant ADAM17, EDANS/DABCYL FRET peptide cleavage. actives 0.83% (n = 370,000). inhibition, % at 6.95 µM. AID 720648;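 active = inhibition above the mean of compounds lying between control limits plus 3 SD, set per campaign, cut at about 8.5% in these data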
# PLC-gamma1 inh = PLC-gamma1 (human) inhibition, primary screen; P19174; purified PLC-gamma1, fluorogenic substrate, fluorescence; inhibition, % at 12.2 µM; actives 0.84% (n = 370,000); AID 720700
# PLCgamma1 ctr = PLC-gamma1 inhibition, counter-screen for PLC-beta3 hits; inhibition, % at 12.3 µM; shares compounds with PLC-gamma1 inh; actives 3.1% (n = 3,300); AID 743258; purified PLC-gamma1, fluorogenic substrate, fluorescence
# PLCb3 confirm = human PLC-beta3 inhibition, confirmation | shares compounds with PLC-gamma1 inh | purified PLC-beta3, fluorogenic substrate fluorescence | inhibition, % at 12.3 µM | actives 1% (n = 3,300) | AID 743261; in the data active = inhibition above about 11%
# Numbers stand for hits; n = inactive; x = not tested or not shown; ! = not active in a repeat. Shown are actives, neighbours in structure and some others; about 2.3% of the full set was active somewhere. Cut-off read from the data, not from the text of the source, unless noted: active = inhibition above about 9.5%; inactive = the rest.
SMILES,ADAM10 inh,PLCb3 inh,Tb MetRS inh,ADAM17 inh,PLC-gamma1 inh,PLCgamma1 ctr,PLCb3 confirm
O=C(CCNS(=O)(=O)c1ccccc1F)N1CCN(Cc2ccccc2)CC1,n,n,n,n,n,x,x
Cc1nc(N2CCOCC2)[nH]c(=O)c1[N+](=O)[O-],n,n,n,n,13,n,n
O=C(c1ccco1)N1CCN(c2ccccc2F)CC1,n,n,n,n,n,x,x
Cn1cccc1-c1nc2ccc(NC(=O)c3ccc([N+](=O)[O-])cc3)cc2[nH]1,n,n,n,n,14,n,n
CCc1nc2c(OCCOc3ccc(F)cc3)cccn2c1N(C)C(=O)CC(C)C,n,n,n,n,n,x,x
COc1ccc2[nH]c(CN3CCC(CO)(CCOc4ccccc4)CC3)c(C)c2c1,n,n,n,n,n,x,x
COC(=O)C1=C(C)N(CC(C)C)C(=S)NC1c1ccc(Cl)cc1 (stereo unspecified),n,n,x,n,n,x,x
CC1(C)N([O-])C(c2ccccc2)=C[N+](=O)C1(C)C,n,n,n,n,10,n,n
COc1cccc(S(=O)(=O)N2CCN(Cc3ccc4c(c3)OCO4)CC2)c1,n,n,n,n,n,x,x
N/C(=N\OC(=O)c1cccs1)C1(c2ccc(Cl)cc2Cl)CC1,n,n,n,n,n,x,x
C[C@H]1C(C(=O)N(C)C2CCCCC2)=Cc2c(n(-c3ccc(F)cc3)c(=O)n2CCCOc2ccccc2)C=C1c1ccccc1,n,n,x,n,n,x,x
Cc1nn(CC(=O)O)c(C)c1Cl,n,n,n,n,11,n,n
CCCCOC(=O)CCc1n[nH]c(=O)[nH]c1=O,n,n,n,n,n,x,x
CC(C)(C)N1C(=O)[C@H]2[C@@H](c3ccc(Br)cc3)N3C(=O)N(c4cccc(Cl)c4)C(=O)[C@@]3(Cc3ccccc3)[C@H]2C1=O,n,n,n,n,10,n,n
COc1ccc(N(C(=O)c2snc(C(N)=O)c2N)C(C(=O)NC2CCCCC2)c2ccc(C)o2)cc1 (stereo unspecified),n,n,n,n,n,x,x
O=C(COC(=O)c1c(Cl)cccc1Cl)Nc1cc(Cl)ccc1Oc1ccccc1,n,n,n,n,11,n,n
CCOC(=O)C1(Cc2ccccc2)CCN(Cc2cc(OC)c3c(c2)OCO3)CC1,n,n,n,n,n,x,x
C[C@@H]1[C@H](O)C[C@@]23COC(=O)C2=CCCC3[C@@]1(C)CCC1COC(=O)C1 (stereo partly specified),n,n,n,n,n,x,x
O=C(CSc1nnc(-c2ccccn2)n1-c1ccc(Cl)cc1)Nc1ccc(S(=O)(=O)Nc2nccs2)cc1,n,n,x,n,n,x,x
COc1ccc(S(=O)(=O)NCc2ccc(C(=O)NCCN(C)Cc3ccccc3)cc2)cc1,n,n,n,n,9.8,n,n
COc1ccccc1C(=O)Nc1ccccc1N1CCN(S(C)(=O)=O)CC1,n,n,n,n,11,n,n
Cc1nc(Cc2nnc(SCC(=O)Nc3c(C)cccc3C)o2)cs1,n,n,n,n,n,x,x
CCCCOCCCNC(=O)C[C@@H]1C[C@@]2(C(=O)OCC)CCC=C2N(Cc2cccc3ccccc23)C1=O,n,n,n,n,n,x,x
Cc1cc(O)c2c(c1)CC1C3CCC4CC(=O)CCC4(C)C3CC(=O)C21C (stereo unspecified),n,n,n,n,n,x,x
N#CCSc1nnc(CNc2ccc(F)cc2)o1,n,n,n,n,n,x,x
SMILES,ADAM10 inh,PLCb3 inh,Tb MetRS inh,ADAM17 inh,PLC-gamma1 inh,PLCgamma1 ctr,PLCb3 confirm
O=C(NNC(=O)C12CC3CC(CC(C3)C1)C2)c1cnccn1,n,n,n,n,11,n,n
Cc1ccc(Cn2c(C)c(C(=O)NCc3cccs3)sc2=O)cc1,n,n,n,n,n,x,x
O=Cc1cc(N=Nc2ccc(S(=O)(=O)O)cc2)ccc1O,n,n,n,n,14,16,n
CC1(C)Cc2ccccc2C(/C(=N/O)C(N)=O)=N1,n,n,n,n,11,n,n
Oc1c(N=NC(=S)Nc2ccccc2F)c2ccccc2n1Cc1ccc(F)cc1,n,n,n,n,10,n,n
CCN(CC(=O)Nc1cccc(F)c1)CC(=O)Nc1ccccc1OC,n,n,n,n,9.8,n,n
O=C(O)c1ccc(Cl)cc1NC(=O)C1CCN(S(=O)(=O)c2cccs2)CC1,n,n,n,n,n,x,x
COc1cc(C(=O)NC2CC(C)CC(C)(C)C2)cc(OC)c1OC (stereo unspecified),n,12,n,n,n,n,n
COc1ccc(-n2nc3c(c2NC(=O)COc2ccccc2OC)CS(=O)(=O)C3)cc1,n,n,n,n,n,x,x
CC1CCN(c2c(NCc3ccc(C(=O)NCc4ccco4)cc3)c(=O)c2=O)CC1,n,n,n,n,n,x,x
O=C(CN(Cc1ccc(F)cc1)S(=O)(=O)c1ccc(S(=O)(=O)N2CCOCC2)cc1)Nc1ccccc1,n,11.1,n,n,n,n,n
CCN(CC)C(=O)c1sc(NC(=O)c2ccc(C)c([N+](=O)[O-])c2)c(C#N)c1C,n,n,n,n,11,n,n
COc1ccc([C@H]2CC(=O)C=C(c3ccc4ncccc4c3)C2)cc1,n,n,n,n,n,x,x
CCOC(=O)c1c(NC(=O)CSc2nnc(C)o2)sc(C)c1C,n,n,n,n,9.7,n,n
Cc1cc(C)nc(SCc2nnc(SCC(=O)Nc3nc(-c4ccccc4)cs3)n2-c2ccccc2)n1,n,n,n,n,11,n,n
CCOC(=O)C1=CCN(S(=O)(=O)c2ccccc2Br)C1c1cccc(F)c1 (stereo unspecified),n,n,n,n,n,x,x
COC(=O)[C@]12CCCCC=C1N(Cc1ccc3c(c1)OCO3)C(=O)[C@H](CC(=O)N1CCSCC1)C2,n,n,n,n,n,x,x
COc1ccc(S(=O)(=O)N2CCCC2CNC(=O)C(=O)NCc2cccs2)cc1 (stereo unspecified),n,n,n,n,n,x,x
CC(C)(C)OC(=O)NCCCC[C@H](NC(=O)c1[nH]cnc1C(=O)N[C@@H](Cc1ccccc1)C(=O)OC(C)(C)C)C(=O)OC(C)(C)C,n,n,n,n,n,x,x
CS(=O)(=O)N(Cc1ccccc1)c1ccc(C(=O)NC2CCCCC2O)cc1 (stereo unspecified),n,n,n,n,9.5,n,n
Cn1c(SCC(=O)N2CCOCC2)nnc1-c1ccccc1,n,12,n,n,n,n,n
C/C(=N/NC(=O)c1cc(-c2cccc([N+](=O)[O-])c2)n[nH]1)c1cccc(O)c1,n,n,n,n,14,n,n
O=C(CCCN1C(=O)c2ccccc2C1=O)Nc1nccs1,n,n,n,n,14,n,n
O=C(N/N=C/c1ccc(O)cc1)c1ccc(COc2cc(Cl)ccc2Cl)o1,n,n,n,n,n,x,x
COCC(C)n1c(-c2ccc3c(c2)NC(=O)CO3)csc1=Nc1ccc(OC(F)F)cc1 (stereo unspecified),n,n,n,n,12.2!,n,n
Cc1onc(-c2c(F)cccc2Cl)c1C(=O)N1C=CC(C(F)(F)Cl)=NCC1,n,11,n,n,13,n,n
